Test results as given in ChEMBL document CHEMBL1138091, “Privileged structure based ligands for melanocortin-4 receptors--aliphatic piperazine derivatives” (Bioorg Med Chem Lett, 2006).
pKi: −log10 of the molar value.

biological target: Melanocortin receptor 4 (Homo sapiens, UniProt P32245); assay: Inhibition of [125I]NDP-alpha-MSH binding to human MC4R transfected in HEK293 cells; format: cell-based
Method in brief: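 Competition binding against ¹²⁵I-NDP-α-MSH on HEK293 cells stably expressing human MC4 receptor; affinity taken from inhibition of radioligand binding. Each value is the mean of at least two determinations, with the binding assay's average error given as 15%.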

Sequence of Melanocortin receptor 4 (P32245 whole entry): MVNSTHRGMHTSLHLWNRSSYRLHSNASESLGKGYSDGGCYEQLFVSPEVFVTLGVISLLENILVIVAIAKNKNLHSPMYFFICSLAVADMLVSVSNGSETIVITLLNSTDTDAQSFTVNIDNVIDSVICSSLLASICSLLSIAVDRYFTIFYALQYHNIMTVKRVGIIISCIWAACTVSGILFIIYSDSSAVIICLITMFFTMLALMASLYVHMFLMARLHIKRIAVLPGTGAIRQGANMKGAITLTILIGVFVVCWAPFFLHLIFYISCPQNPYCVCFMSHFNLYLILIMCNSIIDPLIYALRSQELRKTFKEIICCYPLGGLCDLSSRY

| pKi | SMILES |
| --- | --- |
| 8.22 | CCN(CC(C1CCCCC1)N1CCN(C(=O)[C@@H](Cc2ccc(Cl)cc2)NC(=O)CC2Cc3ccccc3N2)CC1)S(C)(=O)=O (stereo in doubt; 34a) |
| 7.89 | CCN(CC)CC(C1CCCCCC1)N1CCN(C(=O)[C@@H](Cc2ccc(Cl)cc2)NC(=O)[C@H]2Cc3ccccc3CN2)CC1 (some centres not stated) |
| 8.30 | CCN(CC)CC(C1CCCCC1)N1CCN(C(=O)[C@@H](Cc2ccc(Cl)cc2)NC(=O)CC2Cc3ccccc3N2)CC1 (stereo in doubt; 28b) |
| 8.52 | CCN(CC)CC(C1CCCCC1)N1CCN(C(=O)[C@@H](Cc2ccc(Cl)cc2)NC(=O)CC2Cc3ccccc3N2)CC1 (stereo in doubt; 28) |
| 8.70 | CCN(CC(C1CCCCC1)N1CCN(C(=O)[C@@H](Cc2ccc(Cl)cc2)NC(=O)CC2Cc3ccccc3N2)CC1)C(C)=O (stereo in doubt; 35a) |
| 8.52 | CCN(CC(C1CCCCC1)N1CCN(C(=O)[C@@H](Cc2ccc(Cl)cc2)NC(=O)CC2Cc3ccccc3N2)CC1)C(C)=O (stereo in doubt; 35b) |
| 6.49 | O=C(CC1Cc2ccccc2N1)N[C@H](Cc1ccc(Cl)cc1)C(=O)N1CCN(C(CC2CCCCC2)CC2CCCCC2)CC1 (some centres not stated) |
| 6.83 | CCN(CC)C(=O)C(C1CCCCC1)N1CCN(C(=O)[C@@H](Cc2ccc(Cl)cc2)NC(=O)CC2Cc3ccccc3N2)CC1 (some centres not stated) |
| 8.15 | CCN(CC(C1CCCCC1)N1CCN(C(=O)[C@@H](Cc2ccc(Cl)cc2)NC(=O)n2cc3ccccc3c2)CC1)S(C)(=O)=O (some centres not stated) |
| 8.52 | CCN(CC(C1CCCCC1)N1CCN(C(=O)[C@@H](Cc2ccc(Cl)cc2)NC(=O)CC2Cc3ccccc3N2)CC1)S(C)(=O)=O (stereo in doubt; 34) |
| 8.00 | O=C(CC1Cc2ccccc2N1)N[C@H](Cc1ccc(Cl)cc1)C(=O)N1CCN(C(CN2C(=O)CCC2=O)C2CCCCC2)CC1 (stereo in doubt; 36a) |
| 7.70 | CCN(CC)CC(c1ccccc1F)N1CCN(C(=O)[C@@H](Cc2ccc(Cl)cc2)NC(=O)[C@H]2Cc3ccccc3CN2)CC1 (some centres not stated) |
| 8.40 | CCN(CC)CC(C1CCCCC1)N1CCN(C(=O)[C@@H](Cc2ccc(Cl)cc2)NC(=O)[C@H]2Cc3ccccc3CN2)CC1 (some centres not stated) |
| 7.74 | CC(C)CC(CC(C)C)N1CCN(C(=O)[C@@H](Cc2ccc(Cl)cc2)NC(=O)CC2Cc3ccccc3N2)CC1 (some centres not stated) |
| 5.47 | CCN(CC)CC(C)N1CCN(C(=O)[C@@H](Cc2ccc(Cl)cc2)NC(=O)[C@H]2Cc3ccccc3CN2)CC1 (some centres not stated) |
| 7.74 | O=C(CC1Cc2ccccc2N1)N[C@H](Cc1ccc(Cl)cc1)C(=O)N1CCN(C(CN2C(=O)CCC2=O)C2CCCCC2)CC1 (stereo in doubt; 36b) |
| 7.15 | CCN(CC)CC1(N2CCN(C(=O)[C@@H](Cc3ccc(Cl)cc3)NC(=O)[C@H]3Cc4ccccc4CN3)CC2)CCCC1 |
| 8.00 | O=C(CC1Cc2ccccc2N1)N[C@H](Cc1ccc(Cl)cc1)C(=O)N1CCN(C(CC2CCCCC2)CN2CCOCC2)CC1 (some centres not stated) |
| 7.46 | O=C(CC1Cc2ccccc2N1)N[C@H](Cc1ccc(Cl)cc1)C(=O)N1CCN(C(C2CCCCC2)C2CCCCC2)CC1 (some centres not stated) |
| 8.10 | CCN(CC(C1CCCCC1)N1CCN(C(=O)[C@@H](Cc2ccc(Cl)cc2)NC(=O)CC2Cc3ccccc3N2)CC1)C(C)=O (stereo in doubt; 35) |
| 7.89 | CCN(CC)CC(CC1CCCCC1)N1CCN(C(=O)[C@@H](Cc2ccc(Cl)cc2)NC(=O)[C@H]2Cc3ccccc3CN2)CC1 (some centres not stated) |
| 8.52 | CCN(CC)CC(C1CCCCC1)N1CCN(C(=O)[C@@H](Cc2ccc(Cl)cc2)NC(=O)CC2Cc3ccccc3N2)CC1 (stereo in doubt; 28a) |
| 7.27 | CC(C)CC(C1CCCCC1)N1CCN(C(=O)[C@@H](Cc2ccc(Cl)cc2)NC(=O)CC2Cc3ccccc3N2)CC1 (some centres not stated) |
| 8.40 | CCN(CC)CC(C1CCCC1)N1CCN(C(=O)[C@@H](Cc2ccc(Cl)cc2)NC(=O)[C@H]2Cc3ccccc3CN2)CC1 (some centres not stated) |
| 8.30 | CCN(CC)CC(CC1CCCCC1)N1CCN(C(=O)[C@@H](Cc2ccc(Cl)cc2)NC(=O)CC2Cc3ccccc3N2)CC1 (some centres not stated) |
| 7.59 | CS(=O)(=O)NCC(C1CCCCC1)N1CCN(C(=O)[C@@H](Cc2ccc(Cl)cc2)NC(=O)CC2Cc3ccccc3N2)CC1 (some centres not stated) |
| 8.00 | O=C(CC1Cc2ccccc2N1)N[C@H](Cc1ccc(Cl)cc1)C(=O)N1CCN(C(CN2C(=O)CCC2=O)C2CCCCC2)CC1 (stereo in doubt; 36) |
